For experiment [1], the target named is T1, Alpha-2A adrenergic receptor (Homo sapiens, UniProt P08913).
T1 sequence (P08913 whole entry): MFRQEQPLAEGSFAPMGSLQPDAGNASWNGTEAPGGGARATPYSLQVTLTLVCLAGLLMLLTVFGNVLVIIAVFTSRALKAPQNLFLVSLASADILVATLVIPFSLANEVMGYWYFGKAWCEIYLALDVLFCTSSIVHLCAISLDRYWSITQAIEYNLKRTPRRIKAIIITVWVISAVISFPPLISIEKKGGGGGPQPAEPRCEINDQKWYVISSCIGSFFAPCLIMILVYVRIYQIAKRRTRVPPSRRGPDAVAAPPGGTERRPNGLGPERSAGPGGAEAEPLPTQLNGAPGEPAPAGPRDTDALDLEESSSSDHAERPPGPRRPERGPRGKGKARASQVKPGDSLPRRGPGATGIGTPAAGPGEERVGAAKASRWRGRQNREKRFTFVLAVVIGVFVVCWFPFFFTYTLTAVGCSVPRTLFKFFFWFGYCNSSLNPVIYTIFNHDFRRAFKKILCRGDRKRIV
Kind of experiment: Agonist activity at human alpha2A adrenoceptor expressed in CHO-K1 cells after 30 mins by [35S]GTPgammaS binding assay. In kind it is functional, cell-based. The method in brief: (§1)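 Membranes from CHO cells stably expressing human α2A-AR (5 µg protein) were incubated with 7 or 8 serial dilutions of compound and 0.1 nM [35S]GTPγS. Buffer: 25 mM Tris, 1 mM EDTA, 5 mM MgCl2, 20 mM NaCl, 1 µM GDP, 1 mM DTT, 30 µM ascorbic acid, pH 7.4. Incubation 30 min at RT, then vacuum filtration and scintillation counting. Run in duplicate, at least 3 repeats.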

Experiment [2] deals with T2, Alpha-2B adrenergic receptor (Homo sapiens, UniProt P18089).
T2 sequence (P18089 whole entry): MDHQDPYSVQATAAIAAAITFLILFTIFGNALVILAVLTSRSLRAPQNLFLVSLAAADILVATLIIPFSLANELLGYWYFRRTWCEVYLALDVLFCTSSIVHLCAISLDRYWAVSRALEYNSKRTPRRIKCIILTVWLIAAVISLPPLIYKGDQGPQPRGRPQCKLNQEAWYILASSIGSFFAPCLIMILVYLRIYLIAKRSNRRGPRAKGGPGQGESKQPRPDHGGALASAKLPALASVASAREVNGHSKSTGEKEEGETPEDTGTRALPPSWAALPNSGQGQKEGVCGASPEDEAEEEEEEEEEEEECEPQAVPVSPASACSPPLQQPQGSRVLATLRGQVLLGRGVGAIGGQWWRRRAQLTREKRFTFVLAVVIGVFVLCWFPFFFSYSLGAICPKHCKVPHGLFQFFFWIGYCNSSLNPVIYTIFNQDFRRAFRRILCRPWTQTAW
Kind of experiment: Displacement of [3H]RS-79948-197 from human alpha2B adrenoceptor expressed in CHO-K1 cells after 45 mins by liquid scintillation counting. In kind it is cell-based. The method in brief:
(§2)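 Membranes from CHO-K1 cells stably expressing each human α2-AR subtype (6–10 µg protein). Used 0.2 nM [3H]RS-79948-197 and 8 serial dilutions of competitor in 50 mM potassium phosphate, pH 7.4. Non-specific binding defined with 100 µM oxymetazoline. Filtration, then scintillation counting. Run in duplicate, at least 3 repeats. One-site nonlinear fit; IC50 converted to Ki by Cheng-Prusoff.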

Experiment [3] concerns the target T3, Alpha-2A adrenergic receptor (Homo sapiens) (UniProt P08913).
T3 sequence (whole entry): T1 sequence (P08913 whole entry)
Kind of experiment: Intrinsic activity at human alpha2A adrenoceptor expressed in CHO-K1 cells after 30 mins by [35S]GTPgammaS binding assay relative to norepinephrine. In kind it is functional, cell-based. The method in brief:
as §1
On the technique in general: GTPγS resists hydrolysis and so accumulates on activated G proteins.

For experiment [4], the target named is T1, Alpha-2A adrenergic receptor. Kind of experiment: Displacement of [3H]RS-79948-197 from human alpha2A adrenoceptor expressed in CHO-K1 cells after 45 mins by liquid scintillation counting. The class given is cell-based. The method in brief: as §2

The EC50 is the concentration that produces a half-maximal response. Lower therefore signals greater potency. A word on the Ki: it is the dissociation constant of the complex between target and ligand, obtained from inhibition or displacement. A high value points to a looser hold on the target. `Fc1ccc2cnn(N=C3NCCN3)c2c1` had an EC50 in experiment [1] of 0.0389 µM. The figures for the Ki in experiment [2] and in experiment [4] were 0.072 µM and 0.033 µM, respectively. In experiment [3], this compound gave an Intrinsic activity of 5.2%.

With `Fc1cccc2cnn(N=C3NCCN3)c12`, in experiment [1], the EC50 is 0.2 µM. Besides, the Ki was found to be 0.158 µM in experiment [2] and 0.065 µM in experiment [4]. Moreover, in experiment [3], the Intrinsic activity came to 18%.

The record behind these values is ChEMBL document CHEMBL3351639, “Fluorinated analogues of marsanidine, a highly α2-AR/imidazoline I1 binding site-selective hypotensive agent. Synthesis and biological activities” (Eur J Med Chem, 2014).
